The other results are listed elsewhere or left out. Results filed as inconclusive are left out. A number with no mark means an inactive call. Active and inactive are the calls of the source.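 Rule for the calls: active = thallium entry rate above the same plate's blocked-transporter control wells by more than 3 SD; inconclusive = the two repeat wells disagree; inactive = the rest.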

The nature of this experiment: PubChem AID 1714.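 Note: raw slope of fluorescence over initial fluorescence between 10 and 20 s after thallium.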 Particulars: HEK293-KCC2 + bumetanide/ouabain, thallium flux FluoZin2; at 10 µM; stronger effect = higher value. In short, it runs like this: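 Assay system: HEK cells expressing the K-Cl cotransporter KCC2; buffer or medium: HBSS-HEPES plus ouabain 0.2 mM, bumetanide 2 mM; reagent: thallium stimulus; compound dosing: 10 µM single dose; timing: 48 min dye loading; signal: FluoZin2-AM (0.5 µM) fluorescence, 480 nm ex/540 nm em, 1 Hz kinetic imaging; replication: duplicates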
Consider `Cc1cc(C(=O)NNC(=S)Nc2ccccc2C)cs1`, for which the normalized thallium flux was 0.0117 (active).

Take `O=C(N/N=C/c1ccc(Br)o1)c1cncc(Br)c1`: the normalized thallium flux is 0.0326 (active).

For `O=C(Cc1csc(Nc2nc(=S)[nH]c3ccccc23)n1)NCCCN1CCN(c2cccc(Cl)c2)CC1`, the normalized thallium flux is 0.0417 (active).

Take `COc1cc(OC)cc(C(=O)NCCSCc2ccco2)c1`: the normalized thallium flux is 0.00654.

`O=S(=O)(c1cccc(S(=O)(=O)N2CCC(n3nnc4ccccc43)CC2)c1)N1CCCCC1`: the normalized thallium flux was 0.00678.

In the case of `COC(=O)c1sc(NC(=S)NC(=O)c2ccc(C)cc2)nc1C`, the normalized thallium flux was 0.104 (active).

For the molecule `O=C(CNCc1cccs1)Nc1cc(S(=O)(=O)N2CCCC2)ccc1Cl`, the normalized thallium flux was 0.00419.

As to `CC1Cc2ccccc2N1C(=O)CSc1nc2ccccc2o1` (centres undefined), the normalized thallium flux was 0.0054.

For the molecule `Oc1c(Cl)cc(Cl)c(Cl)c1Cc1c(O)c(Cl)cc(Cl)c1Cl`, the normalized thallium flux is 0.0366 (active).

For `Cc1ccccc1NC(=S)NNC(=O)c1cccc(Br)c1`, the normalized thallium flux is 0.028 (active).

As to `COc1cccc(NC(=S)NC(=O)c2c(Cl)c(C)nn2C)c1`, the normalized thallium flux is 0.063 (active).

With `Cn1c(CCCOc2ccc(Cl)cc2Cl)n[nH]c1=S`, the normalized thallium flux was 0.00856 (active).

For the molecule `CC1CCCCN1S(=O)(=O)c1ccc(C(=O)Nc2nnc(-c3cccs3)o2)cc1` (centres undefined), the normalized thallium flux was 0.0292 (active).

Take `CCCCn1c(=S)[nH]c2ncccc2c1=O`: the normalized thallium flux was 0.12 (active).

With `COc1cccc2sc(Nc3nc(C)c(C(C)=O)s3)nc12`, the normalized thallium flux is 0.0124 (active).

For `COc1ccccc1N1CCN(C(=O)CSc2ncnc3c2cnn3-c2ccc(C)c(C)c2)CC1`, the normalized thallium flux is 0.00504.

For `CS(=O)(=O)N(CC(=O)N1CCN(c2ccc(F)cc2)CC1)C1CCCCC1`, the normalized thallium flux was 0.00489.

Turning to `O=C(NNC(=S)NC(=O)c1cn(-c2ccccc2)nc1-c1ccccc1)c1ccncc1`, the normalized thallium flux was 0.0138 (active).

For the molecule `CCCCn1c(SCC(=O)NCC2CCCO2)nc2ccc(N3CCOCC3)cc2c1=O` (centres undefined), the normalized thallium flux is 0.0198 (active).

Consider `COc1ccccc1-n1cnc2cc(NS(=O)(=O)c3ccccc3)ccc21`, for which the normalized thallium flux is 0.00527.

With `Cc1ccc(-n2ncc3c(Nc4cccc(C(=O)O)c4)ncnc32)cc1`, the normalized thallium flux is 0.00541.

In the case of `Cn1c(C(=O)NCCc2ccsc2)cc2c(=O)n(C)c3ccccc3c21`, the normalized thallium flux is 0.00386.

For the molecule `Cc1ccc(C)c(NC(=S)NNC(=S)Nc2ccc(C(C)C)cc2)c1`, the normalized thallium flux was 0.00979 (active).

Consider `Cc1ccc(OCC(=O)N2CCN(C(=O)c3cccnc3)CC2)cc1`, for which the normalized thallium flux is 0.00586.

Consider `O=C(Nc1ccc2oc(-c3ccccc3F)nc2c1)c1ccco1`, for which the normalized thallium flux was 0.00477.

Take `Cc1cc(C)c2cc(CN(Cc3cccs3)Cc3nnnn3CC3CCCO3)c(=O)[nH]c2c1` (centres undefined): the normalized thallium flux was 0.0043.

For the molecule `Cc1ccc(N=Cc2c(O)n(-c3nccs3)c(=O)c3ccccc23)c(C)c1`, the normalized thallium flux was -0.00484 (active).

Consider `Cc1cccc(-n2c(SCC(N)=O)nc3c(c2=O)C2(CCCCC2)Cc2ccccc2-3)c1`, for which the normalized thallium flux is 0.017 (active).

Consider `O=c1c2ccccc2[nH]c(=S)n1CCN1CCC(=C(c2ccc(F)cc2)c2ccc(F)cc2)CC1`, for which the normalized thallium flux was 0.0111 (active).

Regarding `O=C(Nc1ccn(Cc2ccccc2)n1)c1cccc(F)c1`, the normalized thallium flux is 0.00499.

With `COc1ccc(Cl)cc1C(=O)NNC(=S)NC(=O)/C=C/c1ccco1`, the normalized thallium flux is 0.0479 (active).

Regarding `O=C(C1CCN(c2nnc(-n3cccc3)s2)CC1)N1CCc2ccccc2C1`, the normalized thallium flux is 0.00506.

Take `Fc1ccc(COc2cccc(-c3n[nH]c(=S)o3)c2)cc1`: the normalized thallium flux was 0.101 (active).

On to `O=C(Oc1c(-c2ccco2)oc2ccccc2c1=O)c1cccnc1`, for which the normalized thallium flux was 0.0675 (active).

Consider `Cc1c(C(=O)NC(=S)NCc2cccnc2)oc2ccccc12`, for which the normalized thallium flux was 0.0479 (active).

With `COCCn1c(C)cc(C(=O)CSc2ncnc3sc4c(c23)CCC4)c1C`, the normalized thallium flux is 0.013 (active).

`O=C(CSc1ccc(-c2cccs2)nn1)Nc1ccccc1F`: the normalized thallium flux was 0.00689.

As to `O=C(c1cc(-c2ccc(O)cc2)on1)N1CCCc2ccccc21`, the normalized thallium flux is 0.00639.

In the case of `CCCCC(CC)CNC(=O)C(=O)C1C(=O)Nc2ccccc21` (centres undefined), the normalized thallium flux is 0.0356 (active).

For the origin of these results see PubChem BioAssay.
